{"data": "Experimental data of several laboratories", "target": "Interleukin-1 receptor-associated kinase 4 (IRAK4, Homo sapiens, UniProt Q9NWZ3)", "One construct used (Q9NWZ3 1-460)": "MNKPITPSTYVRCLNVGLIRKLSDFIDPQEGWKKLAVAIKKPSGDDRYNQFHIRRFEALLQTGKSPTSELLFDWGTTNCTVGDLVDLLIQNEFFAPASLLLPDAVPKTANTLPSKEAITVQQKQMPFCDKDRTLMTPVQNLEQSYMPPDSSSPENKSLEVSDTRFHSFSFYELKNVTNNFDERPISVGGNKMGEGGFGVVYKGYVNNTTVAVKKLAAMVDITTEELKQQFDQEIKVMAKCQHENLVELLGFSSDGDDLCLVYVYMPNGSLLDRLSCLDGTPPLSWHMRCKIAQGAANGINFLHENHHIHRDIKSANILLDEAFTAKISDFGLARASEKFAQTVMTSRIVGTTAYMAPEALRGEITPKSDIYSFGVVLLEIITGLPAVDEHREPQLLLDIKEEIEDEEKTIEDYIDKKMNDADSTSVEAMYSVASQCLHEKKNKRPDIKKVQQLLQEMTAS", "note": "Lines come from different studies, so protocols differ."}
{"Compound": "O=C(NCCCN1CCOCC1)c1ccc(Nc2nccc(-c3cc4ccccc4s3)n2)cc1", "read-out": "binding", "method": "competition with immobilised ligand", "tested at": "1 µM", "remaining binding": "75%"}
{"Compound": "CN(c1nccc(-c2cnn3ncccc23)n1)C1CC1", "read-out": "binding", "tested at": "1 µM", "remaining binding": "100%"}
{"Compound": "C[C@H](c1ccnc(Nc2nc3ccc(-c4cc(N(C)C)ncn4)cc3[nH]2)c1)N1CCN(C(=O)CC(F)(F)F)CC1", "read-out": "cell-free assay", "method": "competition with immobilised ligand", "tested at": "0.1 µM", "remaining binding": "100%"}
{"Compound": "Cc1cnn2ncc(-c3ccnc(N(C)C)n3)c2c1", "read-out": "binding", "tested at": "1 µM", "remaining binding": "100%"}
{"Compound": "COc1cnc(Nc2cccc(S(N)(=O)=O)c2)nc1N1CCN(c2ccccc2)CC1", "read-out": "binding", "method": "competition with immobilised ligand", "tested at": "1 µM", "remaining binding": "65%"}
{"Compound": "O=C(NCCCN1CCOCC1)c1ccc(Nc2ncc(Cl)c(-c3ccc(Cl)s3)n2)cc1", "read-out": "binding", "method": "competition with immobilised ligand", "tested at": "1 µM", "remaining binding": "75%"}
{"Compound": "COc1ncc2cc3ccccc3nc2c1C#N", "read-out": "cell-free assay", "method": "competition with immobilised ligand", "tested at": "5 µM", "remaining binding": "97%"}
{"Compound": "O=C(NCc1ncc(C(F)(F)F)cc1Cl)c1ccc2c(c1)C1(CCS(=O)(=O)CC1)[C@H](C1CC1)N2S(=O)(=O)c1ccc(F)cc1", "read-out": "cell-free assay", "method": "competition with immobilised ligand", "tested at": "1 µM", "remaining binding": "100%"}
{"Compound": "CN(C)c1nccc(-c2cnn3ncccc23)n1", "read-out": "binding", "tested at": "1 µM", "remaining binding": "73%"}
{"Compound": "CCS(=O)(=O)c1cc2cc(C[C@](O)(CC(C)(C)c3ccc(F)cc3C(N)=O)C(F)(F)F)[nH]c2cn1", "read-out": "cell-free assay", "method": "competition with immobilised ligand", "tested at": "1 µM", "remaining binding": "100%"}
{"Compound": "O=C(Nc1c[nH]nc1C(=O)NC1CCNCC1)c1cc(F)cc(F)c1", "read-out": "binding", "method": "competition with immobilised ligand", "tested at": "1 µM", "remaining binding": "100%"}
{"Compound": "COc1cnc(Nc2cccc(S(N)(=O)=O)c2)nc1N1CCN(c2ccccc2)C(=O)C1", "read-out": "binding", "method": "competition with immobilised ligand", "tested at": "1 µM", "remaining binding": "88%"}
{"Compound": "CC1CCCN1c1nccc(-c2cnn3ncccc23)n1 (centres unmarked)", "read-out": "binding", "tested at": "1 µM", "remaining binding": "84%"}
{"Compound": "Nc1ncc2c(n1)-c1c([nH]c3ccc(C#CC4CC4)cc13)CCCC2", "read-out": "binding", "method": "competition with immobilised ligand", "tested at": "1 µM", "remaining binding": "86%"}
{"Compound": "CN([C@@H]1CCc2c(CC(=O)O)c3cc(S(C)(=O)=O)ccc3n2C1)S(=O)(=O)c1ccc(F)cc1", "read-out": "cell-free assay", "method": "competition with immobilised ligand", "tested at": "1 µM", "remaining binding": "95%"}
{"Compound": "O=C(c1ccc(Nc2nccc(-c3cc4ccccc4s3)n2)cc1)N1CCC(N2CCCC2)CC1", "read-out": "binding", "method": "competition with immobilised ligand", "tested at": "1 µM", "remaining binding": "100%"}
{"Compound": "Cn1cc(Cl)c2c(Oc3c(F)cc(Nc4cc(Cl)nc(N)n4)cc3F)ccnc21", "read-out": "cell-free assay", "method": "competition with immobilised ligand", "tested at": "0.1 µM", "remaining binding": "90%"}
{"Compound": "N[C@@H]1CCN(c2nccc(-c3cnn4ncccc34)n2)C1", "read-out": "binding", "tested at": "1 µM", "remaining binding": "99%"}
{"Compound": "CCOC(=O)c1cc2cc(-c3cc(C(=O)NCc4ccc(C(=O)O)cc4)nn3C)ccc2[nH]1", "read-out": "cell-free assay", "method": "competition with immobilised ligand", "tested at": "0.1 µM", "remaining binding": "91%"}
{"Compound": "C[C@H]1CCN(c2nccc(-c3cnn4ncccc34)n2)C1", "read-out": "binding", "tested at": "1 µM", "remaining binding": "73%"}
